ChEMBL document CHEMBL5705901, “Exploiting selective BCL-2 family inhibitors to dissect cell survival dependencies and define improved strategies for cancer therapy” (Sci Transl Med, 2015)
Active and inactive are the calls of the source. The calls are words filed in the database; no cut-off is given here.

Tests used:
NCI-H196 = test: Synergistic antiproliferative activity against 5 times passaged human NCI-H1963 cells xenografted in mouse assessed as reduction in tumor volume at 25 mg/kg, po co-administered with venetoclax twice a day for 14 days; assay type: functional, organism-based; settings: time 14.0 day
NCI-H1650 [1] = test: Synergistic antitumor activity against human NCI-H1650 cells xenografted in SCID-bg mouse assessed as tumor growth delay at 25 mg/kg, po coadministered with docetaxel once daily for 14 days relative to control; assay type: functional; settings: time 14 day
Procedure, shortened: (§1)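 Xenografts dosed with oral inhibitor plus intravenous docetaxel. TGImax = 100(1 − Tv/Cv), from mean treated and control tumor volumes; TGD = 100(T/C − 1), from median times to reach 1 cm3. Group size 5 mice (NCI-H747, A549-FP3, EBC-1, OVCAR-5), 8 (NCI-H358), 10 (NCI-H1650).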

EBC-1 = test: Synergistic antitumor activity against human EBC-1 cells xenografted in po dosed SCID-bg mouse assessed as maximum tumor growth inhibition in presence of docetaxel relative to control; assay type: functional; procedure, shortened: as §1
OVCAR-5 [2] = test: Synergistic antitumor activity against human OVCAR-5 cells xenografted in po dosed SCID mouse assessed as tumor growth delay in presence of docetaxel relative to control; assay type: functional; procedure, shortened: as §1
NCI-H747 = test: Synergistic antitumor activity against human NCI-H747 cells xenografted in po dosed SCID-bg mouse assessed as maximum tumor growth inhibition in presence of docetaxel relative to control; assay type: functional; procedure, shortened: as §1
A549 [3] = test: Antitumor activity against 3 times passaged human A549 cells xenografted in po dosed SCID mouse assessed as maximum tumor growth inhibition relative to control; assay type: functional
NCI-H1650 [4] = test: Antitumor activity against human NCI-H1650 cells xenografted in SCID-bg mouse assessed as tumor growth delay at 25 mg/kg, po administered daily for 14 days relative to control; assay type: functional; settings: time 14 day
Procedure, shortened: (§2)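 NCI-H1650 NSCLC xenografts, ten mice per group. Arms: vehicle; docetaxel iv once at 7.5 mg/kg; oral agent daily for 14 days at 25 mg/kg; and the two combined. TGImax = 100(1 − Tv/Cv) from mean volumes. TGD = 100(T/C − 1) from median times to reach 1 cm3.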

NCI-H358 = test: Synergistic antitumor activity against human NCI-H358 cells xenografted in po dosed SCID mouse assessed as maximum tumor growth inhibition in presence of docetaxel relative to control; assay type: functional; procedure, shortened: as §1
[5] = Toxicity in po dosed SCID-bg mouse assessed as body weight loss in presence of docetaxel relative to control; assay type: organism-based; settings: in vivo
OVCAR-5 [6] = test: Antitumor activity against human OVCAR-5 xenografted in po dosed SCID mouse assessed as maximum tumor growth inhibition relative to control; assay type: functional
NCI-H1650 [7] = test: Antitumor activity against human NCI-H1650 cells xenografted in SCID-bg mouse assessed as maximum tumor growth inhibition at 25 mg/kg, po administered daily for 14 days relative to control; assay type: functional; settings: NCI-H1650, 336 h, time 14 day, read-out: TGI; procedure, shortened: as §2
[8] = Toxicity in po dosed SCID mouse assessed as body weight loss relative to control; assay type: organism-based; settings: in vivo
NCI-H1650 [9] = test: Synergistic antitumor activity against human NCI-H1650 cells xenografted in SCID-bg mouse assessed as maximum tumor growth inhibition at 25 mg/kg, po coadministered with docetaxel once daily for 14 days relative to control; assay type: functional; settings: NCI-H1650, 336 h, time 14 day, read-out: TGI; procedure, shortened: as §1
[10] = Toxicity in po dosed SCID mouse assessed as tolerance; assay type: organism-based; settings: in vivo
UAC812 = test: Induction of apoptosis in UAC812 (unknown origin) cells assessed as accumulation of cells with sub-G0-G1 DNA content at 1 uM incubated for 48 hrs in presence of docetaxel by flow cytometric analysis; assay type: functional, cell-based
HCC38 = test: Induction of apoptosis in human HCC38 cells assessed as accumulation of cells with sub-G0-G1 DNA content at 1 uM incubated for 48 hrs in presence of docetaxel by flow cytometric analysis; assay type: functional, cell-based
MCF7 = test: Induction of apoptosis in human MCF7 cells expressing luciferase assessed as accumulation of cells with sub-G0-G1 DNA content at 1 uM incubated for 48 hrs in presence of docetaxel by flow cytometric analysis; assay type: functional, cell-based
MDA-MB-468 = test: Induction of apoptosis in human MDA-MB-468 cells assessed as poly(ADP-ribose) polymerase cleavage incubated for 48 hrs in presence of docetaxel by immunoblot analysis; assay type: functional, cell-based
HCC1937 [11] = test: Induction of apoptosis in human HCC1937 cells assessed as accumulation of cells with sub-G0-G1 DNA content at 1 uM incubated for 48 hrs in presence of docetaxel by flow cytometric analysis; assay type: functional, cell-based
HCC1395 = test: Induction of apoptosis in human HCC1395 cells assessed as accumulation of cells with sub-G0-G1 DNA content at 1 uM incubated for 48 hrs in presence of docetaxel by flow cytometric analysis; assay type: functional, cell-based
MDA-MB-361 = test: Induction of apoptosis in human MDA-MB-361 cells assessed as accumulation of cells with sub-G0-G1 DNA content at 1 uM incubated for 48 hrs in presence of docetaxel by flow cytometric analysis; assay type: functional, cell-based
HCC1954 = test: Induction of apoptosis in human HCC1954 cells assessed as accumulation of cells with sub-G0-G1 DNA content at 1 uM incubated for 48 hrs in presence of docetaxel by flow cytometric analysis; assay type: functional, cell-based
NCI-H1650 [12] = test: Synergistic antiproliferative activity against human NCI-H1650 cells assessed as reduction in cell viability by measuring bliss sum score incubated for 72 hrs in presence of docetaxel by CellTiter-Glo cell vaibility assay; assay type: functional
BT-20 = test: Synergistic antiproliferative activity against human BT-20 cells assessed as reduction in cell viability by measuring bliss sum score incubated for 72 hrs in presence of docetaxel by CellTiter-Glo cell vaibility assay; assay type: functional
[13] = Synergistic antiproliferative activity against human HCC1500 cells assessed as reduction in cell viability by measuring bliss sum score incubated for 72 hrs in presence of docetaxel by CellTiter-Glo cell vaibility assay; assay type: functional
HCC1143 = test: Synergistic antiproliferative activity against human HCC1143 cells assessed as reduction in cell viability by measuring bliss sum score incubated for 72 hrs in presence of docetaxel by CellTiter-Glo cell vaibility assay; assay type: functional
HCC1937 [14] = test: Synergistic antiproliferative activity against human HCC1937 cells assessed as reduction in cell viability by measuring bliss sum score incubated for 72 hrs in presence of docetaxel by CellTiter-Glo cell vaibility assay; assay type: functional
MDA-MB-231 = test: Synergistic antiproliferative activity against human MDA-MB-231 cells assessed as reduction in cell viability by measuring bliss sum score incubated for 72 hrs in presence of docetaxel by CellTiter-Glo cell vaibility assay; assay type: functional
A549 [15] = test: Synergistic antiproliferative activity against human A549 cells assessed as reduction in cell viability by measuring bliss sum score incubated for 72 hrs in presence of docetaxel by CellTiter-Glo cell vaibility assay; assay type: functional
T47D = test: Synergistic antiproliferative activity against human T47D cells assessed as reduction in cell viability by measuring bliss sum score incubated for 72 hrs in presence of docetaxel by CellTiter-Glo cell vaibility assay; assay type: functional
BT-549 = test: Synergistic antiproliferative activity against human BT-549 cells assessed as reduction in cell viability by measuring bliss sum score incubated for 72 hrs in presence of docetaxel by CellTiter-Glo cell vaibility assay; assay type: functional

SMILES: Cc1c(-c2ccc(N3CCc4cccc(C(=O)Nc5nc6ccccc6s5)c4C3)nc2C(=O)O)cnn1CC12CC3CC(CC(C3)C1)C2
- Activity (NCI-H196): Active
- Activity (NCI-H1650 [1]): 170%
- TGI (EBC-1): 88%
- Activity (OVCAR-5 [2]): 85%
- TGI (NCI-H747): 84%
- TGI (A549 [3]): 67%
- Activity (NCI-H1650 [4]): 33%
- TGI (NCI-H358): 91%
- Activity [5]: < 9%
- TGI (OVCAR-5 [6]): 34%
- inhibition in vivo at 25 mg/kg (NCI-H1650 [7]): 48%
- Activity [8]: < 9%
- inhibition in vivo at 25 mg/kg (NCI-H1650 [9]): 98%
- Activity [10]: Non-Toxic

SMILES: CC1(C)CCC(c2ccc(Cl)cc2)=C(CN2CCN(c3ccc(C(=O)NS(=O)(=O)c4ccc(N[C@H](CCN5CCOCC5)CSc5ccccc5)c(S(=O)(=O)C(F)(F)F)c4)cc3)CC2)C1 [NAVITOCLAX]
- Activity (UAC812): Active
- Activity (HCC38): Active
- Activity (MCF7): Active
- Activity (MDA-MB-468): Active
- Activity (HCC1937 [11]): Active
- Activity (HCC1395): Active
- Activity (MDA-MB-361): Active
- Activity (HCC1954): Active

SMILES: CN(C)CC#Cc1ccc(OCCCc2sc(N3CCc4cccc(C(=O)Nc5nc6ccccc6s5)c4C3)nc2C(=O)O)c(F)c1 [A-1155463]
- Activity_index (NCI-H1650 [12]): 312
- Activity_index (BT-20): 260
- Activity_index [13]: 146
- Activity_index (HCC1143): 195
- Activity_index (HCC1937 [14]): 332
- Activity_index (MDA-MB-231): 277
- Activity_index (A549 [15]): 137
- Activity_index (T47D): 250
- Activity_index (BT-549): 117
